Reference: publication PMC10824272 (Biomedicine & pharmacotherapy = Biomedecine & …, 2023)
Values joined by “and” are separate entries in the source; they are usually repeats but may differ in a detail not shown here. Equal values may be shown once.

Experiments:
[1] = Plasma pharmacokinetics in mice; type: in vivo; conditions: for AUC(0-t) / CL/F / Cmax / Tmax / Vd/F / half-life / AUC(0-inf): both, mouse, plasma, 5 mg/kg; for AUC(0-inf): AUC0−∞, mice
In short: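 I-6 given as a single 1 mg/kg intravenous dose to C57BL6 mice (n=5), with serial blood sampling. PDS-0330 given at 5 mg/kg by oral gavage or IP, with ~100 μl blood drawn from the maxillary vein at 5, 15, 30 min and 1, 2, 4, 6, 8, 24 h. Plasma levels in ng/ml; non-compartmental parameters.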

[2] = tested on: pSrc, pAkt, Bcl2, Bcl-xL, survivin, cleaved PARP in SW620 and SW480^cld1 cells; assay: Immunoblotting of signaling and apoptosis markers; type: cell-based, human; conditions: PDS-0330 12.5 and 25μM
In short: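 Treated cells (vehicle or 12.5 and 25 μM) lysed. 10–30 μg protein per lane resolved by SDS-PAGE and immunoblotted, with enhanced chemiluminescence detection on film. Antibodies included p-Src (Tyr416), pAkt and total Akt, with GAPDH or β-actin as loading reference.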

HCT116 cells [3] = assay: Cell viability; type: cell-based, human; conditions: claudin-1 deficient HCT116 cells; 72 hours
In short: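 Cells maintained in RPMI plus 10% FBS. Viability read with PrestoBlue reagent per kit protocol after 72 h exposure to test compound.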

mouse claudin-4 = target: T1, mouse claudin-4 (Mus musculus, UniProt O35054); assay: Microscale thermophoresis; type: binding; conditions: 25 °C, duplicate acquisitions
T1 sequence (O35054 1-210): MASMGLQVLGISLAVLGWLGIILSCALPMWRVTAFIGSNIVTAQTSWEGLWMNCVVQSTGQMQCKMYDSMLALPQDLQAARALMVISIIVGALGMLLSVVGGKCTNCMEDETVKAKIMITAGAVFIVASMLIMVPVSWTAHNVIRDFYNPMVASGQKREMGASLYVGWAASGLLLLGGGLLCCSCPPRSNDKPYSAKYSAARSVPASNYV
In short: (§1)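 Microscale thermophoresis at 25 °C with 1 μM Cy3-labeled, detergent-purified claudin (human claudin-19, mouse claudin-4 or trypsinized human claudin-1) in HEPES pH 7.4/100 mM NaCl buffer. Test compound dissolved in DMSO and titrated from 135 μM to 4.1 nM. Affinity derived from duplicate acquisitions.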

[4] = Drug toxicity in xenograft mice; type: in vivo
In short: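 Body weight recorded during treatment. BUN determined colorimetrically in plasma and kidney tissue lysate by kit protocol. Mice sacrificed at day 25; AST activity measured in plasma and liver homogenate, followed up to 60 min at regular intervals. n=5 mice/group, means ± SEM.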

[5] = tested on: trypsinized human claudin-1; assay: Microscale thermophoresis; type: binding; conditions: 25 °C, at concentrations shown to bind wild-type claudin-1
In short: as §1

human claudin-19 = target: T2, human claudin-19 (Homo sapiens, UniProt Q8N6F1); assay: Microscale thermophoresis; type: binding; conditions: 25 °C, duplicate acquisitions
T2 sequence (Q8N6F1 1-224): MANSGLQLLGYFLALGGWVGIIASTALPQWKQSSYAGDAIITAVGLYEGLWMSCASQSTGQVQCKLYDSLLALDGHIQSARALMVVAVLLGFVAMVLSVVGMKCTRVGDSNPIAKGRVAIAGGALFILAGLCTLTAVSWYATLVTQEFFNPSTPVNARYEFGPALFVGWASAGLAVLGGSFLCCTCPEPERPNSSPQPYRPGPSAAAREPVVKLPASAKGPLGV
In short: as §1

SW480 cells = assay: Cell viability; type: cell-based, human; conditions: even at 25μM
[6] = target: T3, claudin-1/Src association (Homo sapiens, UniProt O95832); assay: Claudin-1 immunoprecipitation / Src immunoblot in SW620 cells; type: cell-based; conditions: 12.5μM and 25μM
T3 sequence (O95832 1-211): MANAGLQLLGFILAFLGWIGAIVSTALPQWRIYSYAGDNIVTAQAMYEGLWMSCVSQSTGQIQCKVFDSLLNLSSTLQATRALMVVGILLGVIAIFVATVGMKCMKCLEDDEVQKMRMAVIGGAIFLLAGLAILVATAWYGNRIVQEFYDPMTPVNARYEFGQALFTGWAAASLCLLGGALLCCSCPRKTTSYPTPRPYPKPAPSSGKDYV

SW620 xenograft tumor = assay: Subcutaneous xenograft tumor study; type: in vivo, athymic nude mice
[7] = Metabolic stability, phase I; type: in vitro ADME, human
In short: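 Phase I stability in human liver microsomes (20 mg/ml stock), 100 mM potassium phosphate pH 7.4, 10 mM MgCl2, 2 mM NADPH. Mix pre-incubated 10 min at 37 °C. Output is percent parent remaining per time point. Elimination rate constant taken from first-order plot of ln area ratio versus time.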

[8] = Tissue bio-distribution in mice; type: in vivo; conditions: mouse, 5 mg/kg
[9] = Solubility in aqueous buffers; type: physicochemical; conditions: dissolved in DMSO to 135 μM for MST
HCT116 cells [10] = assay: Anoikis-induced apoptosis assay; type: cell-based, human; conditions: claudin-1 deficient HCT116

With O=C(NC(=S)Nc1ccc(-c2nc3ccccc3o2)cc1)c1ccc2ccccc2c1 [PDS-0330, N-((4-(benzo[d]oxazol-2-yl)phenyl)carbamothioyl)-2-naphthamide] the “mouse behavior or weight” value ([1]; 24 hours after a single PO and IP injection (5 mg/kg), data not shown) was “no change”, the AUC(0-t) ([1]; ip) was 422 ng·h/mL and the CL/F ([1]; ip) was 245 mL/min/kg. The Cmax ([1]; ip) was 59.3 ng/mL, the Tmax ([1]; ip) was 2.8 h and the Vd/F ([1]; ip) was 126 L/kg. For the same compound, the half-life ([1]; ip) was 5.5 h, the AUC(0-inf) ([1]; ip, PDS-0330 IP 5mg/kg) was 442 ng·h/mL and the AUC(0-t) ([1]; po) was 53.4 ng·h/mL. The CL/F ([1]; po) was 1190 mL/min/kg, the Cmax ([1]; po) was 30.8 ng/mL and the Tmax ([1]; po) was 0.4 h. It also gave a Vd/F ([1]; po) of 1100 L/kg, a half-life ([1]; po) of 14.5 h and an AUC(0-inf) ([1]; po, PDS-0330 PO 5mg/kg) of 86 ng·h/mL. The Akt activation [2] was “suppressing Akt activation”, the “Bcl-2 and Bcl-xL expression” value [2] was “inhibiting” and the “anti-apoptotic proteins Bcl2, Bcl-xL and Survivin” value ([2]; SW480^cld1 and SW620) was “decrease”. For the same compound, the “apoptotic protein cleaved PARP” value ([2]; SW480^cld1 and SW620) was “increase”, the Src phosphorylation ([2]; SW620 and SW480^cld1) was “prevents Src phosphorylation” and the “effect on cell growth/survival” value (HCT116 cells [3]) was “no effect”. For the same compound, the Kd (mouse claudin-4) was 92.1 µM and ≥ 100 µM, the “body weight among groups at the end of treatment” value ([4]; PDS-0330 5mg/Kg and 10mg/Kg, SW620 and SW480^cld1 implanted mice) was “no statistically significant differences” and the “urea nitrogen (BUN) level” value ([4]; kidney tissue and plasma of treated mice) was “not affected”. The “aspartate transaminase (AST) levels” value ([4]; plasma and liver homogenate, day 25) was “not affected”, the “binding to trypsinized and labeled claudin-1” value [5] was “no detectable binding” and the Kd (human claudin-19) was 157 µM and ≥ 100 µM. The “impact on SW480 cells” value (SW480 cells) was “no significant impact”, the “association of Src with claudin-1” value [6] was “significantly interferes” and the “apoptosis in tumors (cleaved PARP, BclxL, survivin)” value (SW620 xenograft tumor; PDS-0330 5mg/Kg and 10mg/Kg) was “increase in apoptosis”. For the same compound, the “proliferation in tumors (Ki67)” value (SW620 xenograft tumor; PDS-0330 5mg/Kg and 10mg/Kg) was “reduced proliferation”, the “tumor volume and weight” value (SW620 xenograft tumor; PDS-0330 5mg/Kg and 10mg/Kg vs vehicle) was “significant reduction” and the “tumor volume, combination with 5-FU” value (SW620 xenograft tumor; PDS-0330 and 5-FU in combination vs either alone) was “substantial reduction”. For the same compound, the “drug remaining after 60 min” value ([7]; HLM, phase I metabolism, 60 min) was 90%, the “metabolism in the presence of HLM” value ([7]; phase I) was less than 15% and the concentration at 2 h ([8]; both, liver, ip) was 277 ng/g. The concentration at 8 h ([8]; both, liver, ip) was 807 ng/g, the concentration at 2 h ([8]; both, liver, po) was 17 ng/g and the concentration at 8 h ([8]; both, liver, po) was 5.8 ng/g. The concentration at 24 h ([8]; both, liver, po) was 10.5 ng/g, the concentration at 24 h ([8]; both, lungs, ip) was 93.7 ng/g and the concentration at 24 h ([8]; both, lungs, po) was 519 ng/g. For the same compound, the concentration at 24 h ([8]; liver, ip) was 407 ng/g, the concentration at 2 h ([8]; lungs, ip) was 338 ng/g and the concentration at 8 h ([8]; lungs, ip) was 76.9 ng/g. The concentration at 2 h ([8]; lungs, po) was 5 ng/g, the concentration at 8 h ([8]; lungs, po) was 473 ng/g and the “solubility in aqueous buffers” value [9] was “limited solubility”. The resistance to anoikis (HCT116 cells [10]) was “not affecting”.
